Hits are enriched below; roughly 3.7% of the tested compounds scored in any of these assays.
hERG protect = hERG rescue from dofetilide block, primary screen, cell-based, CHO-hERG, FluxOR thallium flux, dofetilide IC70. Voltage-gated inwardly rectifying potassium channel KCNH2 (Homo sapiens), Q12809. activation (rescue from dofetilide block), less the hit threshold, % at 10 µM. dofetilide IC70 present. AID 1511, 2009. actives 0.51% (n = 310,000);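 active = activation above the mean of controls blocked by dofetilide plus 5 SD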;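 note: thallium influx through hERG after potassium depolarization seen as dye fluorescence rise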
KCNK3 inh = human KCNK3 channel inhibitors, primary screen, CHO cells, FluxOR thallium flux, B-score; B-score at 10 µM; Potassium channel subfamily K member 3 (Homo sapiens), O14649; actives 0.84% (n = 340,000); FluxOR fluorescence; stronger effect = lower value;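 active = B-score under library mean minus 4 SD, starting fluorescence ratio at most library mean plus 5 SD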;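 note: more negative B-score means stronger inhibition of thallium flux through KCNK3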
KCNQ1 inh = inhibitors of human KCNQ1 channel, primary screen, cell-based, thallium flux, high-throughput; Potassium voltage-gated channel subfamily KQT member 1 (Homo sapiens), P51787; B-score at 10 µM; actives 1.3% (n = 310,000); CHO-K1 KCNQ1, FluxOR thallium flux fluorescence; stronger effect = higher value;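 active = compounds whose thallium flux B-score, printed positive for inhibition, exceeds three library SD while starting fluorescence stays within three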;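 note: channel opened by potassium depolarization with thallium stimulus after 20 min compound exposure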
KCNQ1 pot = potentiators or activators of KCNQ1 channel, primary screen, cell-based, thallium flux, high-throughput; CHO-K1 KCNQ1, thallium flux FluxOR fluorescence; stronger effect = higher value; AID 2648, 2010; B-score at 10 µM; actives 0.35% (n = 310,000);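 active = fluorescence ratio B-score, a plate-corrected score, at least three library SD, with initial intensity B-score within 5 SD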
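Assay system: CHO-K1 cells stably expressing KCNQ1. Medium: assay buffer for compound exposure, DMSO matched across wells. Timing: 37 °C overnight plating, 90-min dark dye load, 20-min compound pretreatment. Signal: kinetic FluxOR fluorescence, 10 s baseline plus 110 s post-stimulus.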
KCNK9 block = KCNK9 potassium channel inhibitors, primary screen, HEK293 cells, thallium flux; B-score at 10 µM; FluxOR thallium flux fluorescence; stronger effect = lower value; actives 1.2% (n = 310,000); Potassium channel subfamily K member 9 (Homo sapiens), Q9NPC2;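 active = ratio B-score over 3 SD below the library mean, with starting fluorescence within 5 SD of its mean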;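 note: negative B-score means less thallium flux so channel inhibition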
Target sequence (Q9NPC2 whole entry, looked up): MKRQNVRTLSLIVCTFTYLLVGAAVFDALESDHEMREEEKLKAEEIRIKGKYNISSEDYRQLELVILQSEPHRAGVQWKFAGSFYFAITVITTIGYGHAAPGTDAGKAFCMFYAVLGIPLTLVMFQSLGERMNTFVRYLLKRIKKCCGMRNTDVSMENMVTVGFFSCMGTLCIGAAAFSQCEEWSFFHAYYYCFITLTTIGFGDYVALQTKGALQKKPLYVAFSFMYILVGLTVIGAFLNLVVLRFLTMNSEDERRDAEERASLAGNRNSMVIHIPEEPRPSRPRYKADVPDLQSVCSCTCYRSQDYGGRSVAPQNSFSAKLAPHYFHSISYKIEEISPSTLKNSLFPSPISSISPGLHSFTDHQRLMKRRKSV
Kir21 inh = inhibitors of mouse Kir2.1 inward-rectifier potassium channel; B-score at 10 µM; actives 0.85% (n = 310,000); Inward rectifier potassium channel 2 (Mus musculus), P35561; HEK293-Kir2.1, FluxOR thallium flux fluorescence; stronger effect = lower value;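 active = fluorescence ratio B-score at or below minus 3 SD of library scores, with starting-brightness B-score within 2 SD, cut at about -4.2 in these data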;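 note: channel flux triggered by added potassium and thallium sulfate stimulus; B-score of peak minus minimum fluorescence over baseline after thallium stimulus; more negative B-score means stronger Kir2.1 block with less thallium influx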
KCNK9 inh conf = KCNK9 potassium channel inhibitors, confirmation, HEK293 cells, thallium flux, duplicate; inhibition, % at 10 µM; FluxOR thallium flux fluorescence; actives 43% (n = 4,900); AID 492992, 2010; shares compounds with KCNK9 block;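 active = thallium signal inhibited by more than 5 SD of the compound-free buffer control wells, on both duplicate plates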;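 note: 0% = assay buffer control wells without compound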
Kir21 sel = mouse Kir2.1 channel inhibition, confirmation, selectivity assay for KCNK9 modulator project, cell-based, HEK293, thallium flux. shares compounds with KCNK9 block. Kir2.1 cells, FluxOR thallium flux fluorescence. inhibition, % at 10 µM. actives 4% (n = 4,900). AID 492993, 2010;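 active = thallium signal drop more than 5 SD beyond the mean of the no-compound control wells, seen in both duplicate plates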;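 note: signal is fluorescence rise after thallium addition divided by baseline fluorescence; plate controls were assay buffer only for no effect and full block by chlorpromazine control for full effect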
KCNK9 uninduced = thallium flux in non-induced HEK293 cells, confirmation, counter-screen for KCNK9 inhibitor project, cell-based, second counter screen, non-induced KCNK9-HEK293. FluxOR thallium flux. AID 492997, 2010. actives 40% (n = 4,900). shares compounds with KCNK9 block. inhibition, % at 10 µM;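 active = thallium signal drop beyond 5 SD of the untreated control mean, on both duplicate plates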;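 note: plate controls were buffer only IC0 wells for no effect and SID17386958 at its maximal inhibitory level for full effect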
* marks the source's active call; other numbers are inactive results; i = inactive; nt = no result given.

SMILES | hERG protect | KCNK3 inh | KCNQ1 inh | KCNQ1 pot | KCNK9 block | Kir21 inh | KCNK9 inh conf | Kir21 sel | KCNK9 uninduced
CCCc1[nH]nc2c1C1(CCN(C(=O)OCc3ccccc3)CC1)C(C#N)=C(N)O2 | -9 | i | i | i | -9.7* | -0.44 | 32%* | i | i
Cn1c(=O)cc(OCC(=O)NCc2cccs2)c2ccccc21 | -3 | i | i | i | i | 0 | nt | nt | nt
O=C(Cc1ccc(Cl)cc1)Nc1ccc(N2CCN(C(=O)c3ccco3)CC2)c(Cl)c1 | -2 | i | i | i | -9.8* | -0.2 | 30%* | 35%* | i
Cc1sc2nc(C3CC3)nc(N3CCN(S(=O)(=O)c4ccc(F)cc4)CC3)c2c1C | -14 | i | i | i | i | 0.09 | nt | nt | nt
CN(Cc1nccn1C)C(=O)C1CCC(=O)N(Cc2cccc(C(F)(F)F)c2)C1 (stereo unspecified) | -6 | i | i | i | i | 0.33 | nt | nt | nt
Cc1ccc(CN2CCSc3ccc(C(=O)NC4CCN(Cc5ccccc5)CC4)cc32)cc1 | -22 | i | 7* | i | i | -0.49 | i | i | i
COc1cccc(OC(=O)c2cc3ccccc3oc2=O)c1 | -9 | i | i | i | i | 0.96 | nt | nt | nt
Cc1nn(C(C)C(=O)NC2CCC(C)CC2)c(=O)c2nn(-c3ccccc3)c(C)c12 (stereo unspecified) | -7 | i | i | i | i | -0.56 | nt | nt | nt
COc1ccc(Cl)cc1Nc1nc(-c2sc(NC(=O)c3ccco3)nc2C)cs1 | -36 | i | i | i | -11* | -0.61 | i | i | i
COc1ccccc1C(=O)OCCNC(=O)Cn1cnc2c1c(=O)n(C)c(=O)n2C | -4 | i | i | i | i | 0.73 | nt | nt | nt
CCOC(=O)/C(=N\Nc1ccccc1Cl)N(C)C1CCCCC1 | -9 | i | i | i | -8.8* | -1.2 | 64%* | i | 50%*
CCSC1=NCCN1C(=O)C(C)(C)Oc1ccc(Cl)cc1 | -3 | i | i | i | i | -0.66 | nt | nt | nt
Cc1ccc(S(=O)(=O)N(C)C)cc1NC(=O)C1CCCCN1S(=O)(=O)c1ccccc1 (stereo unspecified) | nt | i | nt | nt | nt | nt | nt | nt | nt
COc1ccc(N(CC(=O)NCCSc2ccccn2)S(=O)(=O)c2ccccc2)c(OC)c1 | -18 | i | i | i | i | -1.1 | nt | nt | nt
COc1ccc(/C=C/C(=O)C2CC2)cc1COc1c(C)cccc1C | -16 | i | 8* | i | -11* | -0.46 | 48%* | i | i
CN(C)C(CNc1ncccn1)c1ccccc1 (stereo unspecified) | -5 | i | i | i | i | -0.1 | nt | nt | nt
COCCNC(=O)CN(C(=O)c1ccc(N2CCCC2)nc1)c1ccc(F)c(Cl)c1 | -7 | i | i | i | i | -0.24 | nt | nt | nt
Cc1sc(NC(=O)c2ccco2)nc1-c1ccccc1 | -20 | i | i | i | i | 2.3 | nt | nt | nt
O=C(c1ccc2c(c1)OCO2)C1CCCN(Cc2ccc3cccc(F)c3n2)C1 (stereo unspecified) | -17 | i | i | i | i | -1.9 | i | i | i
CCC(C)(C)NC(=O)CN(C(=O)C(=O)Nc1ccc2c(c1)OCCO2)C1CC1 | -4 | i | i | i | i | -0.47 | nt | nt | nt
N#CCCN(C(=O)COc1ccc(Cl)cc1Cl)c1ccccc1 | -15 | i | i | i | i | -0.8 | nt | nt | nt
O/N=C/c1cccnc1Sc1ccccc1 | -9 | i | i | i | i | 0.06 | nt | nt | nt
Cc1ccc(/C=C2/SC(=S)N(C3CCCCC3)C2=O)o1 | -8 | i | i | i | i | -0.19 | i | i | i
O=[N+]([O-])c1ccc(S(=O)(=O)Nc2ccc3c(c2)OCCO3)cc1 | -10 | i | i | i | -8.1* | -0.25 | i | i | i
Cc1cc(C)cc(NC(=S)N2CCN(CCO)CC2)c1 | -11 | i | i | i | i | 1.2 | nt | nt | nt
SMILES | hERG protect | KCNK3 inh | KCNQ1 inh | KCNQ1 pot | KCNK9 block | Kir21 inh | KCNK9 inh conf | Kir21 sel | KCNK9 uninduced
O=C(N/N=C/c1cccs1)c1ccc(NC(=O)c2ccccc2Cl)cc1 | -6 | i | i | i | i | 0.7 | nt | nt | nt
CCCCCCCCC/C(=N\O)c1ccccn1 | -7 | i | 7* | i | -15* | -2.2 | 41%* | i | 50%*
Cc1ccc(CNC(=O)C2CCCN(S(=O)(=O)N3CC(C)CC(C)C3)C2)cc1 (stereo unspecified) | 0 | i | i | i | i | 0 | i | i | i
CN(C)/C=C/C(=O)c1ccc([N+](=O)[O-])c(CS(=O)(=O)c2ccc(Cl)cc2)c1 | -2 | i | i | i | i | -0.05 | nt | nt | nt
CCOC(=O)C1=C(Cc2ccc(F)cc2)C(=O)c2ccccc2C1=O | -14 | i | i | i | i | -0.1 | nt | nt | nt
OCC1(Cc2ccccc2C(F)(F)F)CCN(Cc2ccccc2)CC1 | -17 | i | i | i | i | -0.25 | i | i | i
